Measured values of several laboratories.
Lines come from different studies, so protocols differ.
Cell line: MDA-MB-231
Observed: cell growth or viability

| SMILES | method | tested at | time | endpoint | value |
| --- | --- | --- | --- | --- | --- |
| C[C@@H]1CC[C@@H]([C@](C)(O)CNCc2ccccc2)[C@H](OCc2ccccc2)C1 | MTT | 30 µM | 72 h | inhibition | 78.9% |
| Cc1cc(NC(=O)C=Cc2ccccc2)cc(-c2ccnc(N3CCC(O)CC3)c2)c1 | MTT | 5 µM | – | inhibition | 55% |
| Cc1c(Cc2ccccc2)c(=O)oc2c(C)c(OCC(=O)NN=Cc3ccccc3)ccc12 | MTT | 125 µg/mL | – | viability | 8.96% |
| C=C(C)[C@@H]1CC[C@@H](C)C[C@H]1OCc1ccccc1 | MTT | 10 µM | 72 h | inhibition | 21.9% |
| O=C(C=Cc1ccccc1)Nc1cc(-c2ccnc(N3CCC(O)CC3)c2)ccn1 | MTT | 5 µM | – | inhibition | 80.3% |
| COc1ccc(COC[C@@](O)(CNCc2ccccc2)[C@@H]2CC[C@@H](C)C[C@H]2OCc2ccc(OC)cc2)cc1 | MTT | 30 µM | 72 h | inhibition | 101% |
| O=C(C=Cc1ccccc1)Nc1cc(-c2ccnc(N3CCOCC3)c2)ccn1 | MTT | 5 µM | – | inhibition | 78.3% |
| COc1cc([C@@H]2c3cc4c(cc3[C@@H](O[C@@H]3O[C@@H]5CO[C@@H](C)O[C@H]5[C@H](O)[C@H]3O)[C@H]3COC(=O)[C@H]23)OCO4)cc(OC)c1O | MTT | – | 48 h | IC50 | 43.2 µM |
| CCNC(=S)NNC(=O)COc1ccc2c(C)c(CC)c(=O)oc2c1C | MTT | 125 µg/mL | – | viability | 45% |
| COc1ccc(CNC[C@](O)(COCc2ccc(F)cc2)[C@@H]2CC[C@@H](C)C[C@H]2OCc2ccc(F)cc2)cc1 | MTT | 30 µM | 72 h | inhibition | 99.4% |
| CCc1c(C)c2ccc(OCC=Cc3ccccc3)c(C)c2oc1=O | MTT | 500 µg/mL | – | viability | 13% |
| Cn1cc(-n2cnc3c(NCc4nc5cc(Cl)c(Cl)cc5[nH]4)nc(N4CCOCC4)nc32)cn1 | – | – | 5 days | EC50 | 32.4 nM |
| COc1ccccc1CNC[C@@](C)(O)[C@@H]1CC[C@@H](C)C[C@H]1OCc1ccccc1 | MTT | 30 µM | 72 h | inhibition | 87.6% |
| O=C(O)c1ccccc1Nc1cccc(C(F)(F)F)c1 | SRB | – | 48 h | GI50 | > 30 µM |
| CCc1c(C)c2ccc(OCc3nnc(S)n3N)c(C)c2oc1=O | MTT | 31.25 µg/mL | – | viability | 94.3% |
| O=C(C=Cc1ccccc1)Nc1cccc(-c2ccnc(N3CCC(CO)CC3)c2)c1 | MTT | 5 µM | – | inhibition | 67.4% |
| CCc1c(C)c2ccc(OCC(=O)NNC(=S)Nc3ccccc3)c(C)c2oc1=O | MTT | 500 µg/mL | – | viability | 4.23% |
| COc1ccc(COC[C@@](O)(CNCc2ccc(F)cc2)[C@@H]2CC[C@@H](C)C[C@H]2OCc2ccc(OC)cc2)cc1 | MTT | 30 µM | 72 h | inhibition | 99.2% |
| C=CCOc1ccc2c(C)c(CC)c(=O)oc2c1C | MTT | 31.25 µg/mL | – | viability | 99.7% |
| COc1cc2c3c(n(CCCNCCO)c(=O)c2cc1OC)-c1nc2c(cc1C3=O)OCO2 | MTS | – | 72 h | IC50 | 0.806 µM |
